Assay results from ChEMBL document CHEMBL1159342, “Nitric oxide inhibitory isopimarane-type diterpenes from Orthosiphon stamineus of Indonesia” (J Nat Prod, 2003).

System: J774.1
Assay: Inhibition of LPS-induced NO production in mouse J774.1 cells after 24 hrs
Assay type: functional, cell-based
Settings: J774.1, 24 h
In short: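 Cells harvested with trypsin, seeded at 1 × 10^5 cells/well, adhered 2 h at 37 °C under 5% CO2. Medium then replaced with fresh medium containing LPS (10 µg/mL) plus test compounds at indicated concentrations, 24 h. Nitrite in supernatant measured with Griess reagent (10 min, room temperature), absorbance 550 nm. Quantified against NaNO2 standard curve in medium, medium-only blank subtracted.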

Going from C[C@@H]1C[C@H]2[C@@H]3CCC4=CC(=O)C=C[C@]4(C)[C@@]3(F)[C@@H](O)C[C@]2(C)[C@@]1(O)C(=O)CO [DEXAMETHASONE] to C=C[C@@]1(C)C[C@@H](O)[C@@H]2[C@@]3(C)C=C(OC(C)=O)C(=O)C(C)(C)[C@@H]3C[C@@H](OC(C)=O)[C@@]2(O)C1=O [ORTHOSIPHOL Y], the IC50 falls from 170 µM to 37.9 µM (4.5-fold). The second is the more potent here.

Going from C=C[C@@]1(C)C[C@@H](OC(=O)c2ccccc2)[C@H]2[C@](O)(C1=O)[C@H](OC(C)=O)C[C@H]1C(C)(C)[C@H](O)[C@H](OC(C)=O)[C@H](OC(=O)c3ccccc3)[C@@]12C [ORTHOSIPHOL A] to C=C[C@@]1(C)C[C@@H](OC(=O)c2ccccc2)[C@H]2[C@](O)(C1=O)[C@H](OC(C)=O)C[C@H]1C(C)(C)[C@H](OC(C)=O)[C@H](O)[C@H](OC(=O)c3ccccc3)[C@@]12C [ORTHOSIPHOL B], the IC50 rises from 11.5 µM to 20.5 µM (1.8-fold). The first is the more potent here.

First: C=C[C@@]1(C)C[C@@H](OC(=O)c2ccccc2)[C@@H]2[C@@]3(C)C=C(OC(C)=O)C(=O)C(C)(C)[C@@H]3C[C@@H](OC(C)=O)[C@@]2(O)C1=O [ORTHOSIPHOL D]
Second: C=C[C@@]1(C)C[C@@H](O)[C@H]2[C@](O)(C1=O)[C@H](OC(C)=O)C[C@H]1C(C)(C)[C@H](O)[C@H](OC(C)=O)[C@H](OC(=O)c3ccccc3)[C@@]12C [ORTHOSIPHOL W]
The IC50 of the first is 4-fold lower: 14.4 µM for the first, 57.6 µM for the second. The first is the more potent here.

C=C[C@@]1(C)C[C@@H](OC(=O)c2ccccc2)[C@H]2[C@](O)(C1=O)[C@H](O)C[C@H]1C(C)(C)[C@H](OC(C)=O)[C@H](OC(C)=O)[C@H](OC(=O)c3ccccc3)[C@@]12C [ORTHOSIPHOL F] and C=C[C@@]1(C)C[C@@H](OC(=O)c2ccccc2)[C@H]2[C@](O)(C1=O)[C@H](O)C[C@H]1C(C)(C)[C@H](O)[C@H](OC(C)=O)[C@H](OC(=O)c3ccccc3)[C@@]12C [ORTHOSIPHOL T] are within 1.5-fold of each other in IC50: 34.5 µM for the first, 35.9 µM for the second.

Compared with C=C[C@@]1(C)C[C@@H](O)[C@H]2[C@](O)(C1=O)[C@H](O)C[C@H]1C(C)(C)[C@H](OC(C)=O)[C@H](OC(C)=O)[C@H](OC(=O)c3ccccc3)[C@@]12C [ORTHOSIPHOL G], C=C[C@@]1(C)C[C@@H](O)[C@H]2[C@](O)(C1=O)[C@H](OC(C)=O)C[C@H]1C(C)(C)[C@H](OC(C)=O)[C@H](OC(C)=O)[C@H](OC(=O)c3ccccc3)[C@@]12C [ORTHOSIPHOL U] is 2.4-fold lower in IC50: 145 µM for the first, 59.7 µM for the second.

Going from C=C[C@@]1(C)CC(=O)[C@H]2[C@](O)(C1=O)[C@H](O)C[C@H]1C(C)(C)[C@H](OC(C)=O)[C@H](OC(C)=O)[C@H](OC(=O)c3ccccc3)[C@@]12C [ORTHOSIPHOL I] to C=C[C@@]1(C)CC(=O)[C@H]2[C@](O)(C1=O)[C@H](OC(C)=O)C[C@H]1C(C)(C)[C@H](OC(C)=O)[C@H](OC(C)=O)[C@H](OC(=O)c3ccccc3)[C@@]12C [ORTHOSIPHOL J], the IC50 falls from 102 µM to 66.3 µM (1.5-fold).

First: C=C[C@@]1(C)C[C@@H](O)[C@H]2[C@](O)(C1=O)[C@H](OC(C)=O)C[C@H]1C(C)(C)[C@H](OC(=O)c3ccccc3)[C@H](OC(C)=O)[C@H](OC(=O)c3ccccc3)[C@@]12C [ORTHOSIPHOL O]
Second: C=C[C@@]1(C)C[C@@H](O)[C@H]2[C@](O)(C1=O)[C@H](O)C[C@H]1C(C)(C)[C@H](OC(=O)c3ccccc3)[C@H](OC(C)=O)[C@H](OC(=O)c3ccccc3)[C@@]12C [ORTHOSIPHOL X]
The IC50 of the first is 4.3-fold higher: 27.7 µM for the first, 6.4 µM for the second.

C=C[C@]1(C)C(=O)[C@]2(O)[C@H](OC(C)=O)C[C@H]3C(C)(C)[C@H](OC(C)=O)[C@H](O)[C@H](OC(=O)c4ccccc4)[C@]3(C)[C@H]2[C@H](OC(=O)c2ccccc2)[C@H]1O [ORTHOSIPHOL R] and C=C[C@@]1(C)CC(=O)[C@H]2[C@](O)(C1=O)[C@H](OC(C)=O)C[C@H]1C(C)(C)[C@H](OC(=O)c3ccccc3)[C@H](OC(C)=O)[C@H](OC(=O)c3ccccc3)[C@@]12C [ORTHOSIPHONONE A] are within 1.5-fold of each other in IC50: 35.7 µM for the first, 32.1 µM for the second.

Going from C=C[C@@]1(C)C[C@@H](O)[C@H]2[C@](O)(C1=O)[C@H](OC(C)=O)C[C@H]1C(C)(C)[C@H](OC(C)=O)[C@H](O)[C@H](OC(=O)c3ccccc3)[C@@]12C [ORTHOSIPHOL V] to C=C[C@@]1(C)C[C@@H](OC(=O)c2ccccc2)[C@@H]2[C@@](C)(CC(=O)O)[C@H](C(C)(C)C(=O)OC)C[C@@H](OC(C)=O)[C@@]2(O)C1=O [SECOORTHOSIPHOL B], the IC50 rises from 54.5 µM to 127 µM (2.3-fold). The first is the more potent here.

Work on CNC(=N)NCCC[C@H](N)C(=O)O [TILARGININE] yielded an IC50 of 26 µM.
